Measured values pooled from the literature.
Lines come from different studies, so protocols differ.
CSF1R: Macrophage colony-stimulating factor 1 receptor (CSF1R, Homo sapiens, UniProt P07333)

Structure (SMILES)	target	test	conditions	endpoint	value
O=c1[nH]c2ccccc2n1C1CCN(Cc2ccc(-c3[nH]c4cc5ncnc5cc4nc3-c3ccccc3)cc2)CC1	CSF1R	cell-free assay	0.5 µM	remaining signal	97%
Cn1cc(-c2cccc(N3CCc4c(sc5c4CC(C)(C)C5)C3=O)c2CO)cc(Nc2ccncn2)c1=O	CSF1R	enzyme activity, inhibitor	1 µM	inhibition	6%
COCc1c(-c2cc3cc(C)cc(OC)c3s2)c2c(N)ncnn2c1CN1CCNC(=O)C1	CSF1R	cell-free assay, competition with immobilised ligand	1 µM	inhibition	100%
Nc1ncc(-c2nc(N3CCOCC3)nc(N3CCOCC3)n2)c(C(F)F)n1	CSF1R	cell-free assay, competition with immobilised ligand	10 µM	remaining binding	14%
Cn1cc(-c2cc(F)cc(N3CCn4c(cc5c4CCCC5)C3=O)c2CO)cc(Nc2ccc(N3CCN(C4COC4)CC3)cn2)c1=O	CSF1R	enzyme activity, inhibitor	0.1 µM	inhibition	13%
N#CC1(c2ccccn2)CCN(Cc2cc(C(=O)O)c(=O)n3ccccc23)CC1	CSF1R	cell-free assay, competition with immobilised ligand	1 µM	remaining binding	95%
COc1ncccc1-c1cnn2ccc(N3CCN(C(=O)OC(C)C)CC3)nc12	CSF1R	binding, competition with immobilised ligand	1 µM	remaining binding	100%
C#Cc1n[nH]c2c(-c3cn(C(C)c4ccccn4)c(=O)[nH]c3=O)cc(F)cc12 (centres unmarked)	CSF1R	enzyme activity, inhibitor	1 µM	inhibition	5.8%
CC(C)(C)c1cc(C=C(C#N)C#N)cc(Br)c1O	CSF1R	enzyme activity, inhibitor	0.5 µM	remaining activity	96.8%
C#Cc1n[nH]c2c(-c3cn([C@@H](C)c4ccccc4)c(=O)[nH]c3=O)cc(F)cc12	CSF1R	enzyme activity, inhibitor	0.1 µM	inhibition	4.9%
Cn1cncc1[C@](O)(COc1ccc(C#N)cc1-c1ccc(OC(F)(F)F)cc1)c1ccc(C#N)cc1	Macrophage colony-stimulating factor 1 receptor, autoinhibited (CSF1R, Homo sapiens, UniProt P07333)	cell-free assay, competition with immobilised ligand	1 µM	remaining binding	93%
